Measurements collected from several papers.
Protocols differ between the studies behind these lines.
Target: Mitogen-activated protein kinase kinase kinase 7 (MAP3K7, Homo sapiens, UniProt O43318)
One construct used (O43318 1-606): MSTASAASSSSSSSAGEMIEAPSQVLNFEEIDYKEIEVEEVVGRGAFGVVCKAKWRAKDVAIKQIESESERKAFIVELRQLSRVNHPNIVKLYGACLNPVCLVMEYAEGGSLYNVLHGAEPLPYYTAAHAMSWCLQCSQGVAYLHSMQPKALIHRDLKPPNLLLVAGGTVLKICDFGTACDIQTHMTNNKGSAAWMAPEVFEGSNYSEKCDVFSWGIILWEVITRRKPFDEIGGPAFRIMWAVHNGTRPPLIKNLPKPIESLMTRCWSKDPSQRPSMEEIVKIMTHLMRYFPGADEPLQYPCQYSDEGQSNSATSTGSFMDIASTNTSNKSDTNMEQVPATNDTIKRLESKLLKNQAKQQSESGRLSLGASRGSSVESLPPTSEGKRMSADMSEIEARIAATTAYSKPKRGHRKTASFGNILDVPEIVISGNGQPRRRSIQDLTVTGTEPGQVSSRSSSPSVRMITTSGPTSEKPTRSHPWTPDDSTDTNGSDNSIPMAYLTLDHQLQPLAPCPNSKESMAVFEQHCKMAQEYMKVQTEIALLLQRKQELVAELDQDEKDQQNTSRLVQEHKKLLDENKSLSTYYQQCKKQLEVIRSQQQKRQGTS

| SMILES | assay | conditions | remaining binding |
| --- | --- | --- | --- |
| Nc1ncc2c(n1)-c1c([nH]c3ccc(C#CC4CC4)cc13)CCCC2 | binding, competition with immobilised ligand | 1 µM | 89% |
| CN(c1nccc(-c2cnn3ncccc23)n1)C1CC1 | binding | 1 µM | 82% |
| NS(=O)(=O)c1cc(NC(=O)Cc2ccccc2)ccc1Oc1cccc(Cl)c1 | cell-free assay, competition with immobilised ligand | 1 µM | 75% |
| COc1cnc(Nc2cccc(S(N)(=O)=O)c2)nc1N1CCN(c2ccccc2)C(=O)C1 | binding, competition with immobilised ligand | 1 µM | 74% |
| COc1ncc2cc3ccccc3nc2c1C#N | cell-free assay, competition with immobilised ligand | 5 µM | 92% |
| F[C@@H]1CCN(c2nccc(-c3cnn4ncccc34)n2)C1 | binding | 1 µM | 100% |
| O=C(NS(=O)(=O)c1ccc(NCC2CCOCC2)c([N+](=O)[O-])c1)c1ccc(N2CCN(Cc3ccc(C(F)(F)F)cc3-c3ccc(Cl)cc3)CC2)cc1Oc1cnc2[nH]ccc2c1 | cell-free assay, competition with immobilised ligand | 1 µM | 100% |
| O=C(c1ccc(Nc2nccc(-c3cc4ccccc4s3)n2)cc1)N1CCC(N2CCCC2)CC1 | binding, competition with immobilised ligand | 1 µM | 7.2% |
| c1cnn2ncc(-c3ccnc(N4CCC45COC5)n3)c2c1 | binding | 1 µM | 51% |
| O=C(NCCCN1CCOCC1)c1ccc(Nc2ncc(Cl)c(-c3ccc(Cl)s3)n2)cc1 | binding, competition with immobilised ligand | 1 µM | 4.5% |
| Cc1cc(NC(=O)c2cccc(S(F)(F)(F)(F)F)c2)cc(-n2ccn3nc(-c4cccnc4)cc23)c1 | cell-free assay, competition with immobilised ligand | 1 µM | 100% |
| O=C(NCC1CCOCC1)c1n[nH]cc1NC(=O)c1c(F)cccc1F | binding, competition with immobilised ligand | 1 µM | 73% |
| CC(C)(O)c1cncc(-c2nc3ccc(F)cc3n2C2CC2)c1 | cell-free assay, competition with immobilised ligand | 1 µM | 100% |
| CN(C)c1nccc(-c2cnn3ncccc23)n1 | binding | 1 µM | 97% |
| CC1=C(C#N)[C@@H](c2ccc3[nH]nc(C)c3c2)C(C#N)=C(c2ccc(Cl)cc2)N1 | cell-free assay, competition with immobilised ligand | 1 µM | 100% |
| CN(C)c1nccc(-c2cnc3ncccn23)n1 | binding | 1 µM | 36% |
| O=C(c1ccc(Nc2ncc(Cl)c(-c3cc4ccccc4s3)n2)cc1)N1CCC(N2CCCC2)CC1 | binding, competition with immobilised ligand | 1 µM | 3.6% |
| Cc1c(NC(=O)c2cc(C(N)=O)nc3cc(F)ccc23)c(C(F)(F)F)nn1Cc1ccc(C#N)cc1 | cell-free assay, competition with immobilised ligand | 1 µM | 68% |
| N[C@H]1CCN(c2nccc(-c3cnn4ncccc34)n2)C1 | binding | 1 µM | 100% |
| COc1cc(-c2cn(C3CCc4ccccc4N(CC(F)(F)F)C3=O)nn2)ccc1-n1ccc(C)n1 (stereo not shown) | cell-free assay, competition with immobilised ligand | 1 µM | 86% |
| c1cncc(-c2cccc(Nc3nccc(NC4CCCCC4)n3)c2)c1 | binding, competition with immobilised ligand | 10 µM | 19% |
| C[C@@H]1CCN(c2nccc(-c3cnn4ncccc34)n2)C1 | binding | 1 µM | 81% |
